The target of one data set is Cytochrome P450 3A4 (Homo sapiens, UniProt P08684). Nature of the data set: Inhibition of recombinant human CYP3A4 expressed in Escherichia coli using VG as probe substrate incubated for 15 to 60 mins by fluorometric assay. Format: ADME.
Data set [1] concerns the target T1, Bromodomain-containing protein 4 (Homo sapiens, UniProt O60885). Nature of the data set: Inhibition of BRD4 in human whole blood assessed as reduction in LPS-induced IL-6 secretion preincubated for 30 mins followed by LPS stimulation and measured after 24 hrs by MSD assay. The class given is tissue-based.
A short description of data set [2]: Unbound fraction in Beagle dog blood at 100 to 1000 ng/ml by LC-MS/MS-based rapid equilibrium dialysis method. The class given is ADME, tissue-based, Canis lupus familiaris. The settings on record: dose 100-1000 ng/ml. Summed up:
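Whole blood (male Balb/C mouse, male Wistar Han rat, male Beagle dog; human from one unmedicated donor) spiked to nominal 100 and 1000 ng/mL; 10 min at 37 °C, then rapid equilibrium dialysis against PBS 4 h at 37 °C, 100 rpm. Matrix-matched acetonitrile extraction, LC-MS/MS; mean of n = 6.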

The target in another data set is Cytochrome P450 2C19 (Homo sapiens, UniProt P33261). In words: Inhibition of recombinant human CYP2C19 expressed in Escherichia coli using BMC as probe substrate incubated for 15 to 60 mins by fluorometric assay. Format: ADME. Summed up: (§1)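 Recombinant human CYPs coexpressed with NADPH reductase in E. coli bactosomes (0.1 mg protein/mL); profluorescent substrates ER (1A2), BMC (2C19), MMC (2D6), VividGreen or VividRed (3A4).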
Sequence of Cytochrome P450 2C19 (P33261 whole entry): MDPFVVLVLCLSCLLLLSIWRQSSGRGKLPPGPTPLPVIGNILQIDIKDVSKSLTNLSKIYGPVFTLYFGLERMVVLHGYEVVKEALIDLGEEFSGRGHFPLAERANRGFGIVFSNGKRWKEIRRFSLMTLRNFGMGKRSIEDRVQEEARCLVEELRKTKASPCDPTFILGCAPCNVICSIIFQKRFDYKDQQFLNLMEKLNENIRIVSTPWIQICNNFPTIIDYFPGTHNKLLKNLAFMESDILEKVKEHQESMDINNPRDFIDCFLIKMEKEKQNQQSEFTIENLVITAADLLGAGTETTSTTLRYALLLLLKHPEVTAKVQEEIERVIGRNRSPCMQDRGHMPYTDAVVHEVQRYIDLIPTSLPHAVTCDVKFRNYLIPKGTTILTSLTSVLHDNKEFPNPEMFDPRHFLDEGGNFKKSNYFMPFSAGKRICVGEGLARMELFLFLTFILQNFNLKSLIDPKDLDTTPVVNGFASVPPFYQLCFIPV

The target of another data set is Cytochrome P450 2D6 (Homo sapiens, UniProt P10635). In words: Inhibition of recombinant human CYP2D6 expressed in Escherichia coli using MMC as probe substrate incubated for 15 to 60 mins by fluorometric assay. The class given is ADME. The procedure, abridged:
as §1

A short description of data set [3]: Total blood clearance in Beagle dog at 1 mg/kg/hr, iv measured upto 28 hrs by LC-MS/MS analysis relative to hepatic blood flow. Format: ADME, organism-based, Canis lupus familiaris. The note with it: in vivo.
A short description of data set [4]: Volume of distribution at steady state in Beagle dog at 1 mg/kg/hr, iv measured upto 28 hrs by LC-MS/MS analysis. The class given is ADME, organism-based, Canis lupus familiaris. The settings on record: in vivo, read-out: Vdss.
A short description of data set [5]: Half life in Beagle dog at 1 mg/kg/hr, iv measured upto 28 hrs by LC-MS/MS analysis. The class given is ADME, organism-based, Canis lupus familiaris. The settings on record: in vivo.
Data set [6] in a line: AUC(0 to t) in Beagle dog at 5 mg/kg, po measured upto 24 hrs by HPLC-MS/MS analysis. The class given is ADME, organism-based, Canis lupus familiaris. Further details: route oral, dose 5 mg/kg, time <=24. The note with it: in vivo. Summed up: (§2)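 Oral suspension in 1% (w/v) hydroxypropylmethyl cellulose in water; male rats (n = 3) and male dogs (n = 4). AUC taken from 0 h to last quantifiable time point; Cmax is maximum observed plasma concentration; Tmax reported as median. Mean ± SD.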

The nature of data set [7]: Cmax in Wistar Han rat at 1 mg/kg, po measured upto 24 hrs by HPLC-MS/MS analysis. Format: ADME, organism-based. Also noted: route oral, dose 1 mg/kg, time <=24. The note with it: in vivo. The procedure, abridged: as §2
A short description of data set [8]: Tmax in Beagle dog at 5 mg/kg, po measured upto 24 hrs by HPLC-MS/MS analysis. The settings on record: in vivo. Format: ADME, organism-based, Canis lupus familiaris. The procedure, abridged:
as §2

Data set [9] addresses T1, Bromodomain-containing protein 4. In words: Binding affinity to BRD4 (unknown origin) assessed as change in melting temperature.
The conditions of data set [10]: rat, hepatocytes, 2 h, 0.5 µM.
Data set [11] can be described thus: Clearance in CD1 mouse blood at 1.4 mg/kg/hr, iv measured upto 24 hrs by LC-MS/MS analysis.
A short description of data set [12]: Oral bioavailability in Wistar Han rat at 3 mg/kg measured upto 24 hrs by HPLC-MS/MS analysis. The note with it: in vivo.

Results on 1 molecule are retold here after ChEMBL document CHEMBL4842350, “Discovery of a Novel Bromodomain and Extra Terminal Domain (BET) Protein Inhibitor, I-BET282E, Suitable for Clinical Progression” (J Med Chem, 2021).

A value given as a limit tells only on which side of the number the result lay.

Sequence of Cytochrome P450 2D6 (P10635 whole entry): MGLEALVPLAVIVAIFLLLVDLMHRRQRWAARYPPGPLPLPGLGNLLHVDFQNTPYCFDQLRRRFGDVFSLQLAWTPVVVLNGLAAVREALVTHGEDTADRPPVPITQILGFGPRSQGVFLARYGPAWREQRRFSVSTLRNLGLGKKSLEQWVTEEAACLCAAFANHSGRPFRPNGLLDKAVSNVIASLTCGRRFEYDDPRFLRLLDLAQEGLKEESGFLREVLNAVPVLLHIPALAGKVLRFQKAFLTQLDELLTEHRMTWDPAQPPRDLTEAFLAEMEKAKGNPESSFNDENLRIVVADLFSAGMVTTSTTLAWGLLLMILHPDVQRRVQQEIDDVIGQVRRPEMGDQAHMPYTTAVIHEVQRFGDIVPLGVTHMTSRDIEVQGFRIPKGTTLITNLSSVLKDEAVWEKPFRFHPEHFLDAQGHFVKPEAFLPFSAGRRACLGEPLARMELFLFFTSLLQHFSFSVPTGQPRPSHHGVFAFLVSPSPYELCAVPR
Sequence of Cytochrome P450 3A4 (P08684 whole entry): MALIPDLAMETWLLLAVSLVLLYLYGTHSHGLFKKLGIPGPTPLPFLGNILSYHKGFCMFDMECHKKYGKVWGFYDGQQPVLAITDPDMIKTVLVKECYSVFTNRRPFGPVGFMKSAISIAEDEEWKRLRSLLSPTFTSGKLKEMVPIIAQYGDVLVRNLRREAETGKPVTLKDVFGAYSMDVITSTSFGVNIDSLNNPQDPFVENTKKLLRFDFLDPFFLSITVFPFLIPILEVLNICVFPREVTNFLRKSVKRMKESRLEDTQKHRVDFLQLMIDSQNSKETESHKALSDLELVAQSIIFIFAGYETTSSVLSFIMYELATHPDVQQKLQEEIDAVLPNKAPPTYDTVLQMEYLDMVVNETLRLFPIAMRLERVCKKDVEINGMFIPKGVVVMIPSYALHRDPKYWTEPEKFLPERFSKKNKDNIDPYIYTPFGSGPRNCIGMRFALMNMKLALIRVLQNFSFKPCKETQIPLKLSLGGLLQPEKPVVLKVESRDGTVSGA

By IC50 is commonly meant the concentration that inhibits the measured activity by half. As usually defined, the fraction unbound is the share of the substance not bound to proteins or other matrix. The half-life is the time in which the quantity being followed falls by half. As a reminder, the Cmax is the highest concentration seen after dosing. The term Tmax denotes the time from dosing to the highest level. In general, ΔTm refers to the shift of the melting midpoint relative to a reference. Broadly, the clearance is the volume of plasma or blood freed of the substance per unit of time. High values mean efficient removal, low ones inefficient removal. A word on the bioavailability: it is the share of a dose that reaches the circulation, judged against a reference dose that is usually intravenous. Regarding `COC[C@@H](C)n1c(C2CCOCC2)nc2cnc3cc(-c4c(C)noc4C)c(OC)cc3c21`, the IC50 at Cytochrome P450 3A4 was 25.1 µM; in [1], 0.316 µM; on Cytochrome P450 2C19 it was above 50 µM; on Cytochrome P450 2D6 it was above 50 µM. Also, the fraction unbound in data set [2] worked out at 0.24. For the same molecule, the CLH in data set [3] came out at 68%. The Vd in data set [4] turned out to be 3.1 L/kg. In addition, the half-life in data set [5] was 1.8 h. Also, the AUCt in data set [6] turned out to be 367 ng·h/mL. In data set [7], this molecule registered a Cmax of 125 ng/mL. In data set [8], the Tmax was determined as 0.75 h. In [9], the ΔTm came to 9.9 °C. Further, the CLint in data set [10] is below 0.86 mL/min/g liver. The molecule further came in with a clearance in data set [11] of 23 mL/min/kg. In addition, the bioavailability in data set [12] amounted to 74%.
